In article PMC4134498 (British Journal of Cancer, 2014):
“Also recorded” adds a separate entry of the source.

What was measured:
[1] = test system: platinum-sensitive, relapsed, high-grade serous ovarian cancer; settings: olaparib maintenance, ref Ledermann et al, 2012, cited from earlier work
[2] = test system: advanced solid tumours; assay: Preliminary efficacy: best objective response, RECIST v1.0; format: in vivo, patients
How it was run: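 Patients with advanced solid tumours took oral PARP inhibitor capsules bid, 50–400 mg, on days 1–7 (intermittent) or days 1–28 (continuous) of 28-day cycles, plus liposomal anthracycline 40 mg m−2 on day 1, for up to 6 combination cycles. Site investigators scored objective response by RECIST v1.0. Analyses ran by tumour type and gBRCA status, and for ovarian cancer by platinum sensitivity (progression-free interval ⩾6 months), retrospectively.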

[3] = ref Fong et al, 2009; cited from earlier work
[4] = Plasma pharmacokinetics of olaparib alone and with PLD; format: in vivo, patients; settings: for AUC(0-t): olaparib AUC0–10 h, Day 1 alone; for AUC(0-t) / Cmax: mean±s.d.; for Cmax: olaparib Cmax, Day 2+PLD
[5] = ovarian cancer patients, all cohorts + PLD 40 mg m^−2, Total (n=26)
[6] = ovarian cancer patients, olaparib 50 mg bid 7 day + PLD 40 mg m^−2 (n=3)
[7] = ovarian cancer patients, olaparib 100 mg bid 7 day + PLD 40 mg m^−2 (n=2)
[8] = ovarian cancer patients, olaparib 100 mg bid 28 day + PLD 40 mg m^−2 (n=2)
[9] = ovarian cancer patients, olaparib 200 mg bid 7 day + PLD 40 mg m^−2 (n=2)
[10] = ovarian cancer patients, olaparib 200 mg bid 28 day + PLD 40 mg m^−2 (n=3)
[11] = ovarian cancer patients, olaparib 400 mg bid 7 day + PLD 40 mg m^−2 (n=8)
[12] = ovarian cancer patients, olaparib 400 mg bid 28 day + PLD 40 mg m^−2 (n=8)
[13] = overall population, all cohorts + PLD 40 mg m^−2, Total (n=42)
[14] = overall population, olaparib 50 mg bid 7 day + PLD 40 mg m^−2 (n=3)
[15] = overall population, olaparib 100 mg bid 7 day + PLD 40 mg m^−2 (n=3)
[16] = overall population, olaparib 100 mg bid 28 day + PLD 40 mg m^−2 (n=4)
[17] = overall population, olaparib 200 mg bid 7 day + PLD 40 mg m^−2 (n=3)
[18] = overall population, olaparib 200 mg bid 28 day + PLD 40 mg m^−2 (n=7)
[19] = overall population, olaparib 400 mg bid 7 day + PLD 40 mg m^−2 (n=12)
[20] = overall population, olaparib 400 mg bid 28 day + PLD 40 mg m^−2 (n=12)

O=C(c1cc(Cc2n[nH]c(=O)c3ccccc23)ccc1F)N1CCN(C(=O)C2CC2)CC1 [olaparib]
PFS hazard ratio vs placebo ([1]; 95% CI, 0.25–0.49, P<0.00001): 0.35 | median PFS [1]: 8.4 months | patients with antitumour activity ([2]; continuous olaparib schedule + PLD): 7 out of 23 | patients with antitumour activity ([2]; intermittent olaparib schedule + PLD): 7 out of 21 | ORR, platinum-resistant ovarian patients with a gBRCA mutation ([2]; olaparib + PLD): 50% | ORR, platinum-sensitive ovarian patients with a gBRCA mutation ([2]; olaparib + PLD): 67% | ORR, platinum-sensitive ovarian patients with wild type or unknown gBRCA mutation status ([2]; olaparib + PLD): 100% | objective responses, evaluable patients with breast cancer ([2]; olaparib + PLD): 8% | response rate, platinum-resistant ovarian patients ([2]; olaparib + PLD): 25% | response rate, platinum-sensitive ovarian patients ([2]; olaparib + PLD): 71% | ORR, ovarian cancer subgroup ([2]; olaparib + PLD, 13 out of 26): 50% | ORR, overall population ([2]; olaparib + PLD, 14 out of 42): 33% | Ovarian cancer patients with a complete or partial objective response ([2]; olaparib + PLD, Platinum resistant, gBRCA Unknown): 0/6 | Ovarian cancer patients with a complete or partial objective response ([2]; olaparib + PLD, Platinum resistant, gBRCAm): 3/6 | Ovarian cancer patients with a complete or partial objective response ([2]; olaparib + PLD, Platinum sensitive, gBRCA Unknown): 1/1 | Ovarian cancer patients with a complete or partial objective response ([2]; olaparib + PLD, Platinum sensitive, gBRCAm): 8/12 | Ovarian cancer patients with a complete or partial objective response ([2]; olaparib + PLD, Platinum sensitive, gBRCAwt): 1/1 | response, gBRCA-mutated patients in the ovarian subgroup ([2]; olaparib + PLD, eleven patients): 61% | partial response (PR), evaluable patients ([2]; olaparib + PLD, overall, 11 patients): 26% | complete response (CR), evaluable patients ([2]; olaparib + PLD, overall, three patients): 7% | Best objective response: Complete response, patients [2, 5]: 3 (12) n (%) | Best objective response: Partial response, patients [2, 5]: 10 (38) n (%) | Best objective response: Progressive disease, patients [2, 5]: 5 (19) n (%) | Best objective response: Stable disease, patients [2, 5]: 8 (31) n (%) | Best objective response: Complete response, patients [2, 6]: 1 n | Best objective response: Partial response, patients [2, 6]: 1 n | Best objective response: Progressive disease, patients [2, 6]: 0 n | Best objective response: Stable disease, patients [2, 6]: 1 n | Best objective response: Complete response, patients [2, 7]: 0 n | Best objective response: Partial response, patients [2, 7]: 1 n | Best objective response: Progressive disease, patients [2, 7]: 1 n | Best objective response: Stable disease, patients [2, 7]: 0 n | Best objective response: Complete response, patients [2, 8]: 0 n | Best objective response: Partial response, patients [2, 8]: 0 n | Best objective response: Progressive disease, patients [2, 8]: 1 n | Best objective response: Stable disease, patients [2, 8]: 0 n | Best objective response: Complete response, patients [2, 9]: 0 n | Best objective response: Partial response, patients [2, 9]: 1 n | Best objective response: Progressive disease, patients [2, 9]: 0 n | Best objective response: Stable disease, patients [2, 9]: 1 n | Best objective response: Complete response, patients [2, 10]: 0 n | Best objective response: Partial response, patients [2, 10]: 1 n | Best objective response: Progressive disease, patients [2, 10]: 0 n | Best objective response: Stable disease, patients [2, 10]: 1 n | Best objective response: Complete response, patients [2, 11]: 1 n | Best objective response: Partial response, patients [2, 11]: 2 n | Best objective response: Progressive disease, patients [2, 11]: 1 n | Best objective response: Stable disease, patients [2, 11]: 4 n | Best objective response: Complete response, patients [2, 12]: 1 n | Best objective response: Partial response, patients [2, 12]: 4 n | Best objective response: Progressive disease, patients [2, 12]: 2 n | Best objective response: Stable disease, patients [2, 12]: 1 n | Best objective response: Complete response, patients [2, 13]: 3 (7) n (%) | Best objective response: Not evaluable/unknown, patients [2, 13]: 2 (5) n (%) | Best objective response: Partial response, patients [2, 13]: 11 (26) n (%) | Best objective response: Progressive disease, patients [2, 13]: 13 (31) n (%) | Best objective response: Stable disease, patients [2, 13]: 13 (31) n (%) | Best objective response: Complete response, patients [2, 14]: 1 n | Best objective response: Not evaluable/unknown, patients [2, 14]: 0 n | Best objective response: Partial response, patients [2, 14]: 1 n | Best objective response: Progressive disease, patients [2, 14]: 0 n | Best objective response: Stable disease, patients [2, 14]: 1 n | Best objective response: Complete response, patients [2, 15]: 0 n | Best objective response: Not evaluable/unknown, patients [2, 15]: 0 n | Best objective response: Partial response, patients [2, 15]: 1 n | Best objective response: Progressive disease, patients [2, 15]: 1 n | Best objective response: Stable disease, patients [2, 15]: 1 n | Best objective response: Complete response, patients [2, 16]: 0 n | Best objective response: Not evaluable/unknown, patients [2, 16]: 0 n | Best objective response: Partial response, patients [2, 16]: 0 n | Best objective response: Progressive disease, patients [2, 16]: 2 n | Best objective response: Stable disease, patients [2, 16]: 1 n | Best objective response: Complete response, patients [2, 17]: 0 n | Best objective response: Not evaluable/unknown, patients [2, 17]: 0 n | Best objective response: Partial response, patients [2, 17]: 1 n | Best objective response: Progressive disease, patients [2, 17]: 1 n | Best objective response: Stable disease, patients [2, 17]: 1 n | Best objective response: Complete response, patients [2, 18]: 0 n | Best objective response: Not evaluable/unknown, patients [2, 18]: 1 n | Best objective response: Partial response, patients [2, 18]: 1 n | Best objective response: Progressive disease, patients [2, 18]: 2 n | Best objective response: Stable disease, patients [2, 18]: 2 n | Best objective response: Complete response, patients [2, 19]: 1 n | Best objective response: Not evaluable/unknown, patients [2, 19]: 1 n | Best objective response: Partial response, patients [2, 19]: 2 n | Best objective response: Progressive disease, patients [2, 19]: 3 n | Best objective response: Stable disease, patients [2, 19]: 5 n | Best objective response: Complete response, patients [2, 20]: 1 n | Best objective response: Not evaluable/unknown, patients [2, 20]: 0 n | Best objective response: Partial response, patients [2, 20]: 5 n | Best objective response: Progressive disease, patients [2, 20]: 4 n | Best objective response: Stable disease, patients [2, 20]: 2 n | MTD of olaparib monotherapy (capsule formulation) [3]: 400 mg twice daily (bid) | Tmax ([4]; human, plasma, oral): 2.1 h | AUC(0-t) ([4]; human, plasma, oral, 50 mg, olaparib 50 mg, n=3): 8700 ± 5800 ng·h/mL | AUC(0-t) ([4]; human, plasma, oral, 400 mg, olaparib 400 mg bid, n=11): 25900 ± 9000 ng·h/mL | Cmax ([4]; human, plasma, oral, olaparib 50 mg bid): 1400 ± 700 ng/mL | Cmax ([4]; human, plasma, oral, olaparib 100 mg bid): 2200 ± 1000 ng/mL | PK interference between olaparib and PLD ([4]; in vivo): No major pharmacokinetic interference; also recorded: minor
